For series [1], the system named is Hepatitis B virus. Description: Antiviral activity against HBV in human HepG2(2.2.15) cells assessed as inhibition of HBsAg production after 9 days by enzyme immunoassay. It is filed as functional, organism-based. The procedure, abridged: (§1)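 2.2.15 cells seeded at 1.0 × 10⁵ cells/mL in MEM with 10% FBS for 24 h. After attachment, exposed to 50, 25 or 12.25 µg/mL in fresh DMEM, 4 wells per concentration, for 9 d, with medium changed every 3 d. Supernatant HBsAg and HBeAg measured by semiquantitative EIA kits on days 6 and 9. Untreated cells as control. Run twice.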

Series [2] concerns Hepatitis B virus. Description: Antiviral activity against HBV in human HepG2(2.2.15) cells assessed as inhibition of HBeAg production after 9 days by enzyme immunoassay. It is filed as functional, organism-based. In a few lines:
as §1

A short description of series [3]: Cytotoxicity against human HepG2(2.2.15) cells treated for 9 days measured after 24 hrs of last treatment by neutral red uptake assay. It counts as cell-based. Particulars: read-out: TC50. In a few lines:
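Confluent 2.2.15 cells treated as for the antiviral assay, 0.2 mL medium per well, with untreated control wells on each plate. Neutral red dye uptake read as absorbance at 510 nm relative to untreated cells, 24 h after day 9 of treatment.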

Series [4] in a line: Selectivity index, ratio of TC50 for human HepG2(2.2.15) cells to IC50 for HBV.
Series [5] concerns Hepatitis B virus. Nature of the series: Antiviral activity against HBV in human HepG2(2.2.15) cells assessed as inhibition of viral genome replication after 9 days by Southern blot hybridization. It counts as functional, organism-based. The note with it: HepG2 2.2.15, 216 h. The procedure, abridged: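 Confluent 2.2.15 cultures in RPMI 1640 with 2% FBS received daily doses, with medium and drug renewed each day. Intracellular HBV DNA quantified by Southern blot hybridization. IC50 calculated by […].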

Molecules are shown by their SMILES. Active and inactive are the calls of the source. No cut-off for these calls is given here. Square brackets hold non-standard residues; d marks the D form. Peptide text beside a SMILES is read from it. * marks the point of attachment. Phe(4-NO2) = N[C@@H](Cc1ccc([N+](=O)[O-])cc1)C(=O)O; Phe(4-NH2) = Nc1ccc(C[C@H](N)C(=O)O)cc1; Propionyl = CCC(=O)*; Bz = O=C(c1ccccc1)*

Regarding `Cc1ccc(C(=O)N[C@@H](Cc2ccccc2)C(=O)N[C@H](CO)Cc2ccccc2)cc1`, the result in the series with Hepatitis B virus [1] and in the series with Hepatitis B virus [2] was inactive. For the same molecule, the CC50 at 216 h in series [3] was 1860 µM.

As to `O=C(N[C@@H](Cc1ccccc1)C(=O)N[C@@H](Cc1ccc(O)cc1)C(=O)O)c1ccccc1` (Bz-Phe-Tyr-OH), the result with Hepatitis B virus [1] and in the series on Hepatitis B virus [2] was inactive.

Broadly, the IC50 is the point on the concentration scale where inhibition reaches its midpoint. Take `O=C(N[C@@H](Cc1ccc([N+](=O)[O-])cc1)C(=O)N[C@@H](Cc1ccccc1)C(=O)O)c1ccccc1` (Bz-[Phe(4-NO2)]-Phe-OH): the “Selectivity Index” value in series [4] is on record as 15.52. The result with Hepatitis B virus [1] and in the series with Hepatitis B virus [2] was inactive. The IC50 in the series with Hepatitis B virus [5] turned out to be 54.2 µM. Further, the CC50 at 216 h in series [3] amounted to 841 µM.

Regarding `O=C(N[C@@H](Cc1ccccc1)C(=O)N[C@H](CO)Cc1ccccc1)c1ccccc1Cl`, the result in the series with Hepatitis B virus [1] and in the series with Hepatitis B virus [2] was inactive. Moreover, the CC50 at 216 h in series [3] worked out at 382 µM.

As to `CC(=O)Nc1ccc(C[C@@H](CO)NC(=O)[C@H](Cc2ccccc2)NC(=O)c2ccccc2)cc1`, the outcome in the series with Hepatitis B virus [1] and in the series on Hepatitis B virus [2] was inactive. The CC50 at 216 h in series [3] was found to be 164 µM.

As for `CC(=O)Nc1ccc(C[C@H](NC(=O)c2ccccc2)C(=O)N[C@H](CO)Cc2ccccc2)cc1`, the “Selectivity Index” value in series [4] came out at 23.82. Besides, the result in the series on Hepatitis B virus [1] and in the series with Hepatitis B virus [2] was inactive. In the series on Hepatitis B virus [5], the IC50 worked out at 3.94 µM. Moreover, in series [3], the CC50 at 216 h worked out at 93.8 µM.

As for `O=C(N[C@@H](Cc1ccccc1)C(=O)N[C@H](CO)Cc1ccccc1)c1ccccc1`, the outcome in the series with Hepatitis B virus [1] and in the series with Hepatitis B virus [2] was inactive. In addition, the CC50 at 216 h in series [3] is 574 µM.

Regarding `CCC(=O)Nc1ccc(C[C@H](NC(=O)[C@H](Cc2ccccc2)NC(=O)c2ccccc2)C(=O)O)cc1` (Bz-Phe-[Phe(4-NH2)](Propionyl)-OH), the result in the series on Hepatitis B virus [1] and in the series on Hepatitis B virus [2] was inactive. Moreover, the CC50 at 216 h in series [3] is 1150 µM.

On to `O=C(N[C@@H](Cc1ccc([N+](=O)[O-])cc1)C(=O)N[C@H](CO)Cc1ccccc1)c1ccccc1`, for which the outcome in the series with Hepatitis B virus [1] and with Hepatitis B virus [2] was inactive. In addition, the CC50 at 216 h in series [3] was found to be 119 µM.

For `Cc1cccc(C(=O)N[C@@H](Cc2ccccc2)C(=O)N[C@H](CO)Cc2ccccc2)c1`, the “Selectivity Index” value in series [4] is recorded as 3.06. Also, the result in the series on Hepatitis B virus [1] and with Hepatitis B virus [2] was inactive. For the same molecule, the IC50 in the series with Hepatitis B virus [5] was found to be 60.5 µM. Besides, in series [3], the CC50 at 216 h was determined as 185 µM.

As to `O=C(N[C@@H](Cc1ccccc1)C(=O)N[C@H](CO)Cc1ccccc1)c1ccc(Cl)cc1`, the “Selectivity Index” value in series [4] is 28.29. The result in the series on Hepatitis B virus [1] and with Hepatitis B virus [2] was inactive. Besides, the IC50 with Hepatitis B virus [5] was determined as 2.33 µM. In addition, the CC50 at 216 h in series [3] came to 65.8 µM.

On to `O=C(N[C@@H](Cc1ccccc1)C(=O)N[C@H](CO)Cc1ccc([N+](=O)[O-])cc1)c1ccccc1`, for which the result in the series on Hepatitis B virus [1] and with Hepatitis B virus [2] was inactive. In addition, the CC50 at 216 h in series [3] was found to be 117 µM.

On to `CC(=O)Nc1ccc(C[C@H](NC(=O)[C@H](Cc2ccccc2)NC(=O)c2ccccc2)C(=O)O)cc1` (Bz-Phe-[Phe(4-NH2)](Ac)-OH), for which the result in the series on Hepatitis B virus [1] and with Hepatitis B virus [2] was inactive.

With `O=C(N[C@@H](Cc1ccccc1)C(=O)N[C@@H](Cc1ccccc1)C(=O)O)c1ccccc1` (Bz-Phe-Phe-OH), the “Selectivity Index” value in series [4] is recorded as 12.36. Moreover, the outcome in the series on Hepatitis B virus [1] and in the series on Hepatitis B virus [2] was inactive. Besides, the IC50 in the series with Hepatitis B virus [5] is 25.4 µM. In series [3], the CC50 at 216 h is 313 µM.

With `Nc1ccn([C@@H]2CS[C@H](CO)O2)c(=O)n1` [LAMIVUDINE], the “Selectivity Index” value in series [4] was 41.59. Moreover, in the series on Hepatitis B virus [5], the half-inhibitory concentration (IC50) is 82.4 µM. In addition, the CC50 at 216 h in series [3] amounted to 3430 µM.
